Data set [1] concerns human hepatocellular liver carcinoma cell line (HepG2). Nature of the data set: Cytotoxicity MTT assay, HepG2 cells. The format is cell-based. Conditions: 24 h, unit only from tested concentrations. (In general: Tetrazolium dyes change colour on reduction, which living cells bring about.)
Data set [2] deals with normal monkey kidney cells (BGM). The data set can be described thus: Cytotoxicity MTT assay, BGM cells. It is filed as cell-based. As to conditions: for BGM MLD50: BGM cells, 24 h, MTT, unit only from tested concentrations.
The subject of data set [3] is Plasmodium berghei (NK65). The data set can be described thus: Antimalarial suppressive test against Plasmodium berghei in mice. Conditions: P. berghei; for Inhibition of parasitaemia at days after parasite inoculation (%) Fifth: day 5; for Inhibition of parasitaemia at days after parasite inoculation (%) Ninth: day 9. It is filed as in vivo. The essentials:
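Oral 4-day-type suppressive test, run once. P. berghei NK65 (chloroquine-sensitive) blood stages kept at -70 °C and passaged weekly in outbred Swiss mice. Adult female mice (20 ± 2 g) received 1 × 10^5 infected erythrocytes and were randomised into groups of three 24 h later. […] Parasitaemia was read on Giemsa-stained tail-blood smears on days 5 and 9, as inhibition versus untreated mice (100%).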

Data set [4] deals with Plasmodium falciparum W2 clone (chloroquine-resistant). The data set can be described thus: In vitro activity against P. falciparum blood-stage parasites, anti-HRPII test. The format is cell-based. Conditions: classified by IC50.
Setting [5] is: chloroquine 20 mg/kg, listed as chloroquine.
[6] abbreviates: oral 100 mg/kg for three consecutive days.

Each structure is given as a SMILES string. Some results are limits rather than exact numbers.

Regarding `CC(C)=CCC1=C(O)C(=O)c2ccccc2C1=O` [Compound 10, Lapachol], the “HepG2 MLD50” value in data set [1] is 1,491.7 ± 321.4 µM. Moreover, the “BGM MLD50” value in data set [2] was 1,785.1 ± 888.3 µM.
Turning to `CCN(CC)CCCC(C)Nc1ccnc2cc(Cl)ccc12` (stereo not shown) [Chloroquine], in data set [3] (chloroquine 20 mg/kg), the Activity result is “Cure”, the “Inhibition of parasitaemia at days after parasite inoculation (%) Fifth” value stood at 100% and the “Inhibition of parasitaemia at days after parasite inoculation (%) Ninth” value came to 100%. Moreover, in data set [3] (setting [5]), the Activity result is “clearing parasitaemia” and the survival of mice entry is on record as “maintaining survival of the mice”.
`CC1=C(O)C(=O)c2ccccc2C1=O` [Compound 13, 2-hydroxy-3-methyl-1,4-naphthoquinone]: the “HepG2 MLD50” value in data set [1] is 5,308.2 ± 8.3 µM. Besides, the “BGM MLD50” value in data set [2] is recorded as ≥ 5,314.1 µM.
Regarding `CC(C)/C=C/C1=C(O)C(=O)c2ccccc2C1=O` [Compound 12, Iso-lapachol], in data set [1], the “HepG2 MLD50” value was ≥ 4,127.6 µM. The “BGM MLD50” value in data set [2] is reported as 1,388.9 ± 592.5 µM. The “difference in cytotoxicity between HepG2 and BGM cells” value in data set [2] (HepG2 versus BGM) is given as “near two-fold increase”. For the same compound, the “in vitro activity class against P. falciparum” value in data set [4] is recorded as “partially active (those with IC50 values between 5-30 µM were considered partially active)”.
In the case of `CC(C)=CC1=C(O)C(=O)c2ccccc2C1=O` [Compound 11, Nor-lapachol], in data set [3] (oral 100 mg/kg), the “in vivo activity class” value was “inactive”. Besides, in data set [3] (setting [6]), the “Inhibition of parasitaemia at days after parasite inoculation (%) Fifth” value stood at 21% and the “Inhibition of parasitaemia at days after parasite inoculation (%) Ninth” value worked out at 21%. Further, in data set [1], the “HepG2 MLD50” value is 1,698.6 ± 94.8 µM. Further, in data set [2], the “BGM MLD50” value is given as 1,608.8 ± 221.8 µM. Further, the “in vitro activity class against P. falciparum” value in data set [4] is “partially active (those with IC50 values between 5-30 µM were considered partially active)”.
